ChEMBL document CHEMBL2311362, “Fragment-based discovery of novel and selective mPGES-1 inhibitors Part 1: identification of sulfonamido-1,2,3-triazole-4,5-dicarboxylic acid” (Bioorg Med Chem Lett, 2013)
pIC50: −log10 of the molar value. Calls of active or inactive are those of the source. The calls are words filed in the database; no cut-off is given here.

Tests used:
Prostaglandin E synthase = molecular target: T1, Prostaglandin E synthase (Homo sapiens, UniProt O14684); assay: Inhibition of mPGES1 (unknown origin) using PGH2 as substrate incubated for 30 mins prior to substrate addition by PGH2-coupled spectrophotometric analysis
T1 sequence (O14684 whole entry): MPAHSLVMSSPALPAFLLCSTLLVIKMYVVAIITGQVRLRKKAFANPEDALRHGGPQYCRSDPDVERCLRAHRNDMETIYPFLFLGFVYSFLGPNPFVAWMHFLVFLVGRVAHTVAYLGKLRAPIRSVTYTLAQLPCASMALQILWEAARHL
Method in brief: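 Two-enzyme coupled assay. 110 nM mPGES-1 and 220 nM 15-PGDH in 200 µL buffer (50 mM Tris-HCl pH 7.5, 50 µM PMA, 2 mM reduced glutathione, 1 mM NAD+, 0.1 mM DTT), compound added in 1 µL DMSO, preincubated 30 min. Started with cold PGH2 (14 µM final). NADH read by fluorescence, excitation 340 nm, emission 468 nm. IC50 from varying concentrations.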

[1] = Inhibition of rat mPGES1 expressed in CHOK21 cells using [3H]PGH2 as substrate by radio-HPLC analysis; format: cell-based
[2] = molecular target: T2, Prostaglandin E synthase (Homo sapiens) (UniProt O14684); assay: Inhibition of human recombinant mPGES1 using PGH2 as substrate at 10 uM incubated for 5 mins prior to substrate addition measured after 5 mins by HPLC analysis in presence of triton-X-100
T2 sequence (whole entry): T1 sequence (O14684 whole entry)
Method in brief: (§1)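 mPGES-1 inhibition measured at 10 µM test compound, run with and without 0.1% Triton X-100, following a previously published protocol. Reported as % inhibition.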

[3] = molecular target: T2, Prostaglandin E synthase (Homo sapiens); assay: Ratio of MK886 IC50 to compound IC50 for mPGES1 (unknown origin)
[4] = molecular target: T2, Prostaglandin E synthase (Homo sapiens); assay: Inhibition of human recombinant mPGES1 using PGH2 as substrate at 10 uM incubated for 5 mins prior to substrate addition measured after 5 mins by HPLC analysis; method in brief: as §1
[5] = molecular target: T3, Prostaglandin G/H synthase 2 (Homo sapiens) (UniProt P35354); assay: Inhibition of human recombinant COX2 using arachidonic acid as substrate at 1 mM incubated for 10 mins prior to substrate addition measured for 2 mins by enzyme immunoassay
T3 sequence (whole entry): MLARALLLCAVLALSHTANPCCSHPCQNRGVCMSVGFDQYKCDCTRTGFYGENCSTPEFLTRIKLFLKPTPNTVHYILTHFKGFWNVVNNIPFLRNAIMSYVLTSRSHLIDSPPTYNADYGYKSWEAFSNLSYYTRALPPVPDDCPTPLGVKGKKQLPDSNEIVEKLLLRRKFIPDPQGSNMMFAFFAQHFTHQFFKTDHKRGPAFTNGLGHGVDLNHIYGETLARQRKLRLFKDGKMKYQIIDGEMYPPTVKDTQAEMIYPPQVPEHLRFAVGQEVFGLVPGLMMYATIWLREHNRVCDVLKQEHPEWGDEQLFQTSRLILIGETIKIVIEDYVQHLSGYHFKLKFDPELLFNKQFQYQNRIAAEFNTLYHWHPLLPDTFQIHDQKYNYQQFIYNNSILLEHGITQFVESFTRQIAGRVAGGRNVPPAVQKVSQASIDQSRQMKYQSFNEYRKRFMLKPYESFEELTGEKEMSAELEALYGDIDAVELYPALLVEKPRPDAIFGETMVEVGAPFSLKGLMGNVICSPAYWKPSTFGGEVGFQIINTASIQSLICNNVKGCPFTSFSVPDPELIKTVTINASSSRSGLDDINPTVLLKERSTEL

[6] = Selectivity index, ratio of IC50 for ovine COX1 to IC50 for mPGES1 (unknown origin)
[7] = molecular target: T4, Prostaglandin G/H synthase 1 (Ovis aries) (UniProt P05979); assay: Inhibition of ovine COX1 using PGH2 as substrate at 1 mM incubated for 10 mins prior to substrate addition measured for 2 mins by enzyme immunoassay; conditions: in the assay text read “arachidonic acid” for “PGH2”
T4 sequence (whole entry): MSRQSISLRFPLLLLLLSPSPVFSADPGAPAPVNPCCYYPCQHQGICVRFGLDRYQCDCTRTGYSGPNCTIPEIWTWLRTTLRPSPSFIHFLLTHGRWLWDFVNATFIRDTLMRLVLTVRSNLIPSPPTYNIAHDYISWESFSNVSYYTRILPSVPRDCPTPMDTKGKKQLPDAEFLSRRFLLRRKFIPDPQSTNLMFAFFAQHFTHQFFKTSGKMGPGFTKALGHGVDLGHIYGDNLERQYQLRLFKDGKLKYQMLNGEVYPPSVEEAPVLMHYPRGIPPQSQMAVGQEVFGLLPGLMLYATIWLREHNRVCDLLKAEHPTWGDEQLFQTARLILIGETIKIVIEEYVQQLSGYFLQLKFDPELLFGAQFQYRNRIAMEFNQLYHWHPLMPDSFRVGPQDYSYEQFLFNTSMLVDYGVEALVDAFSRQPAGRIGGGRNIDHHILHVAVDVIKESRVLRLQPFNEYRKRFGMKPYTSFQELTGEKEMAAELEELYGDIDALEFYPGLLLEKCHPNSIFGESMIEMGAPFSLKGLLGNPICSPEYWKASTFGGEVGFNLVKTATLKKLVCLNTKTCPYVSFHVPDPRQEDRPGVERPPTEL
Method in brief: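 COX-1 (purified ovine) or COX-2 (purified human recombinant) preincubated with test compound 10 min at 37 °C, then tested at 1 mM. Prostanoid product quantified by enzyme immunoassay with a broadly specific antibody that binds all major prostaglandins (COX inhibitor screening kit).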

Compound | pIC50 (Prostaglandin E synthase) | other results
O=C(O)c1nnn(CCNS(=O)(=O)c2cccc(C(F)(F)F)c2)c1C(=O)O | 5.36 | 
COC(=O)c1nnn(CCNS(=O)(=O)c2ccccc2)c1C(=O)OC | 4.89 | 
CCS(=O)(=O)NCCn1nnc(C(=O)O)c1C(=O)O | 5.01 | 
O=C(O)c1nnn(CCNS(=O)(=O)c2ccccc2C(F)(F)F)c1C(=O)O | 5.48 | 
CS(=O)(=O)NCCn1nnc(C(=O)O)c1C(=O)O | 4.99 | 
CC(C)c1ccc2c(c1)c(SC(C)(C)C)c(CC(C)(C)C(=O)O)n2Cc1ccc(Cl)cc1 |  | pIC50 [1]: 5.49
O=C(O)c1nnn(CCNS(=O)(=O)c2ccccc2)c1C(=O)O | 5.39 | 
NC(=O)c1nnn(CCNS(=O)(=O)c2ccccc2)c1C(N)=O | 4.63 | 
CN(CCn1nnc(C(=O)O)c1C(=O)O)S(=O)(=O)c1ccccc1 | 5.40 | 

Now from value to compound, other results behind:

pIC50 (Prostaglandin E synthase) | Compound | other results
5.20 | Cc1ccc(S(=O)(=O)NCCCn2nnc(C(=O)O)c2C(=O)O)cc1 | 
5.38 | Cc1ccc(S(=O)(=O)NCCn2nnc(C(=O)O)c2C(=O)O)cc1 | 
5.42 | CCCN(CCn1nnc(C(=O)O)c1C(=O)O)S(=O)(=O)c1ccc(C)cc1 | 
5.16 | Cc1ccc(S(=O)(=O)NCn2nnc(C(=O)O)c2C(=O)O)cc1 | 
5.96 | O=C(O)c1nnn(CCN(c2ccccc2)S(=O)(=O)c2ccccc2)c1C(=O)O | inhibition [2]: 18.1%; Ratio IC50 [3]: 3.5; inhibition [4]: 69.1%; inhibition [5]: inactive; Ratio IC50 [6]: 1000; inhibition [7]: 50%
